Results on one compound are retold here after ChEMBL document CHEMBL3526142, “Biotransformation of a novel antimitotic agent, I-387, by mouse, rat, dog, monkey, and human liver microsomes and in vivo pharmacokinetics in mice” (Drug Metab Dispos, 2011).

A short description of series [1]: Bioavailability in ICR mouse at 1 mg/kg, ip by LC-MS/MS analysis. Type of series: ADME, organism-based. The settings on record: in vivo. Summed up:
(§1)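 Male ICR mice (5–6 weeks, 20–25 g), single doses of 1, 5 or 15 mg/kg in 10% DMSO/PEG300, given iv by tail vein, ip, or orally by gavage. Three to four mice per time point, euthanized under isoflurane, blood drawn from posterior vena cava. Plasma protein precipitated with acetonitrile containing internal standard, then LC-MS/MS (MRM m/z 388.2→192). Noncompartmental analysis of mean concentration-time data, AUCinf by trapezoidal rule with extrapolation, CL = dose/AUCinf, Cmax read from the curve. F = (AUCnon-iv × dose iv)/(AUCiv × dose non-iv). n = 3 per dose group.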

The nature of series [2]: AUC (infinity) in ICR mouse at 1 mg/kg, po via gavage by LC-MS/MS analysis. Further details: time infinity, dose 1 mg/kg, route oral. In kind it is ADME, organism-based. The settings on record: plasma. Summed up: as §1
A short description of series [3]: Drug metabolism in monkey liver microsomes assessed as (3-(1H-indol-2-yl)phenyl)(3,4,5-trimethoxyphenyl)methanol formation at 0.5 uM after 2 hrs by LC-MS/MS analysis in presence of 3 mM NADPH. In kind it is ADME, Macaca mulatta. Conditions: rhesus monkey. Summed up:
(§2)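 Pooled liver microsomes (1 mg/ml protein) incubated with 0.5 µM substrate and 3 mM NADPH in 65 mM potassium phosphate, pH 7.4, 1% methanol, at 37°C for 2 h. Stopped with ice-cold acetonitrile containing internal standard, centrifuged. Supernatant analysed by LC-MS/MS on a C18 column, 15-min gradient, with product ion scans for metabolite identification.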

Series [4] can be described thus: Metabolic stability in rat liver microsomes assessed as half life during phase 1 at 0.5 uM by LC-MS/MS analysis in presence of 3 mM NADPH and absence of UDPGA. In kind it is ADME. Conditions: read-out: alphat1/2. The essentials: (§3)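 Pooled liver microsomes at 1 mg/ml protein with 3 mM NADPH, 0.5 μM substrate in 65 mM potassium phosphate pH 7.4, 1% methanol, 37°C. Incubations stopped at 10, 20, 30, 60 and 90 min with ice-cold acetonitrile plus internal standard, then LC-MS/MS of parent remaining relative to time 0. Half-life from a two-parameter single exponential decay fit; n = 2 to 3.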

A short description of series [5]: Mean residence time (infinity) in ICR mouse at 15 mg/kg, ip by LC-MS/MS analysis. In kind it is ADME, organism-based. Further details: dose 15 mg/kg, route intraperitoneal. Conditions: in vivo. Summed up:
as §1

A short description of series [6]: Clearance in ICR mouse at 1 mg/kg, iv by LC-MS/MS analysis. Type of series: ADME, organism-based. Further details: dose 1 mg/kg, route intravenous. Conditions: in vivo. The essentials:
as §1

Series [7] can be described thus: Metabolic stability in dog liver microsomes assessed as half life during phase 1 at 0.5 uM by LC-MS/MS analysis in presence of 3 mM NADPH and absence of UDPGA. Type of series: ADME, Canis lupus familiaris. Conditions: read-out: alphat1/2. Summed up:
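Pooled liver microsomes (1 mg/ml) incubated with 0.5 µM substrate and 3 mM NADPH in 65 mM potassium phosphate, pH 7.4, 1% methanol, at 37°C. The phase I+II set also had 5 mM UDPGA, 5 mM D-saccharolactone, 50 µg/ml alamethicin and 3 mM MgCl2. Stopped at 10–90 min with cold acetonitrile plus internal standard. Parent remaining by LC-MS/MS relative to time 0. t1/2 from a two-parameter single exponential decay fit; n = 2–3.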

Series [8] in a line: AUC (infinity) in ICR mouse at 15 mg/kg, po via gavage by LC-MS/MS analysis. Type of series: ADME, organism-based. Further details: time infinity, dose 15 mg/kg, route oral. Conditions: plasma. Summed up: as §1
Series [9] is described as follows: Mean residence time (infinity) in ICR mouse at 5 mg/kg, ip by LC-MS/MS analysis. Details: dose 5 mg/kg, route intraperitoneal. The settings on record: in vivo. In kind it is ADME, organism-based. Summed up:
as §1

The nature of series [10]: Volume of distribution at steady state in ICR mouse at 1 mg/kg, iv by LC-MS/MS analysis. Further details: dose 1 mg/kg, route intravenous. The settings on record: in vivo, read-out: Vdss. Type of series: ADME, organism-based. Summed up: (§4)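 Tail-vein injection in male ICR mice (5–6 weeks), vehicle 10% DMSO in PEG300. Serial terminal sampling of 3–4 mice per time point, with posterior vena cava blood. Plasma was acetonitrile-precipitated and measured by LC-MS/MS. Noncompartmental analysis of mean data: t1/2 = ln2/λz, CL = dose/AUC_inf, Vd_ss = CL × MRT_inf; n = 3/dose group.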

A short description of series [11]: Metabolic stability in human liver microsomes assessed as half life during phase 1 and 2 at 0.5 uM by LC-MS/MS analysis in presence of 3 mM NADPH and 5 mM UDPGA. Conditions: read-out: alphat1/2.
Series [12] in a line: Terminal half life in ICR mouse at 1 mg/kg, po via gavage by LC-MS/MS analysis. In kind it is ADME, organism-based. The settings on record: in vivo, read-out: beta t1/2 (converted). Further details: dose 1 mg/kg, route oral. Summed up:
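Male ICR mice (20–25 g) given the compound intraperitoneally or by gavage in 10% DMSO/PEG300. Three to four mice were sacrificed per time point and plasma collected from the vena cava. Plasma was precipitated with acetonitrile containing internal standard and analysed by LC-MS/MS. Noncompartmental analysis of mean concentration-time data: terminal t1/2 = ln2/λz; Tmax by inspection; n = 3/dose group.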

A short description of series [13]: Volume of distribution at steady state in ICR mouse at 15 mg/kg, iv by LC-MS/MS analysis. Type of series: ADME, organism-based. Further details: dose 15 mg/kg, route intravenous. The settings on record: in vivo, read-out: Vdss. The essentials:
as §4

The nature of series [14]: Clearance in ICR mouse at 15 mg/kg, iv by LC-MS/MS analysis. The settings on record: in vivo. Type of series: ADME, organism-based. Further details: dose 15 mg/kg, route intravenous. The essentials:
as §1

A short description of series [15]: Mean residence time (infinity) in ICR mouse at 5 mg/kg, iv by LC-MS/MS analysis. Type of series: ADME, organism-based. Details: dose 5 mg/kg, route intravenous. The settings on record: in vivo. The essentials: as §1
In another series the test system is Liver microsome. The experiment in a line: Drug metabolism in dog liver microsomes assessed as (3-(1H-indol-2-yl)phenyl)(3,4,5-trimethoxyphenyl)methanol formation at 0.5 uM after 2 hrs by LC-MS/MS analysis in presence of 3 mM NADPH. In kind it is ADME, Canis lupus familiaris. The essentials:
as §2

Series [16] in a line: Mean residence time (infinity) in ICR mouse at 5 mg/kg, po via gavage by LC-MS/MS analysis. Type of series: ADME, organism-based. Further details: dose 5 mg/kg, route oral. The settings on record: in vivo. Summed up:
as §1

Series [17] is described as follows: Metabolic stability in monkey liver microsomes assessed as half life during phase 1 at 0.5 uM by LC-MS/MS analysis in presence of 3 mM NADPH and absence of UDPGA. Type of series: ADME, Macaca mulatta. The settings on record: rhesus monkey, read-out: alphat1/2. The essentials:
as §3

Series [18] can be described thus: Retention time of the compound at 0.5 uM by LC-MS/MS analysis. In kind it is physicochemical. Summed up:
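After a 2 h incubation at 37°C with liver microsomes (1 mg/ml protein, 3 mM NADPH, 0.5 μM substrate, pH 7.4 phosphate buffer), samples were quenched with acetonitrile and centrifuged. Supernatant separated on a C18 column (15 min run, linear gradient 100% A to 100% B over 7 min) with LC-MS/MS ion trap detection.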

The nature of series [19]: Drug level in monkey liver microsomes assessed as compound retention time treated with 0.5 uM I-387 after 2 hrs by LC-MS/MS analysis. Type of series: ADME, Macaca mulatta. Conditions: rhesus monkey. Summed up: as §2
Series [20] in a line: Clearance in ICR mouse at 5 mg/kg, iv by LC-MS/MS analysis. In kind it is ADME, organism-based. Details: dose 5 mg/kg, route intravenous. The settings on record: in vivo. Summed up: as §1
Series [21] is described as follows: Cmax in ICR mouse at 5 mg/kg, po via gavage by LC-MS/MS analysis. Type of series: ADME, organism-based. Further details: dose 5 mg/kg, route oral. Conditions: in vivo. The essentials:
as §1

Series [22] is described as follows: Antitumor activity against human PC3 cells xenografted in nu/nu mouse assessed as decrease in tumor growth at 10 mg/kg, ip 2 days per week for weeks. Type of series: functional. The settings on record: PC-3, ip, 48 h, route intraperitoneal.

In [1], `COc1cc(C(=O)c2cccc(-c3cc4ccccc4[nH]3)c2)cc(OC)c1OC` yielded a bioavailability of 65%. In addition, the AUC(0-inf) is 148 ng·h/mL in [2] and 1070 ng·h/mL in [8]. Further, the Drug metabolism entry (in series [3]; in the series with Liver microsome) was “metabolite_detected” each time. For the same compound, the half-life at 0.5 µM in [4] was found to be 0.7 h; in series [7], 0.483 h; in [11], 0.5 h; in series [17], 0.25 h. Moreover, the MRT inf was determined as 7 h in series [5], 5.5 h in series [9], 3.3 h in series [15] and 8.9 h in [16]. Also, the clearance in [6] stood at 27 mL/min/kg; in series [14], 19 mL/min/kg; in series [20] it was 22 mL/min/kg. The Vd in series [10] turned out to be 5.3 L/kg; in [13] it was 9.8 L/kg. The half-life in series [12] was 8.7 h. In addition, the Retention_time in series [18] and in series [19] was 11.3 min in each case. Further, the Cmax in series [21] was 100 ng/mL. Moreover, the inhibition in vivo at 10 mg/kg in series [22] is 68%.
